Test results: ChEMBL document CHEMBL1144197, “Synthesis of 5-(1-H or 1-alkyl-5-oxopyrrolidin-3-yl)-8-hydroxy-[1,6]-naphthyridine-7-carboxamide inhibitors of HIV-1 integrase” (Bioorg Med Chem Lett, 2008)

Key:
[1] = Clearance in rat at 2 mg/kg, iv; format: ADME, organism-based; set-up: dose 2 mg/kg, route intravenous; conditions: in vivo
Method in brief: (§1)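 Intravenous dosing in DMSO at 2 mg/kg.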

[2] = Half life in rat at 2 mg/kg, iv; format: ADME, organism-based; set-up: dose 2 mg/kg, route intravenous; conditions: in vivo; method in brief: as §1
[3] = Oral bioavailability in rat at 10 mg/kg; format: ADME, organism-based; conditions: in vivo
Method in brief: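 Oral dosing in 1% methylcellulose at 10 mg/kg.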

[4] = test system: Human immunodeficiency virus 1; assay: Antiviral activity against HIV1 3b in human MT4 cells assessed as decrease in HIV1 p24 core antigen in presence of 10% fetal bovine serum; format: functional
Method in brief: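 HIV-1 IIIb replication in MT-4 human T-lymphoid cells, cultured with 10% FBS across increasing inhibitor concentrations. Read-out is the decrease in p24 core antigen. IC95 is the concentration giving 95% inhibition of viral growth relative to control.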

[5] = Protein binding in human plasma at pH 7.4; format: ADME, cell-free; conditions: read-out: PPB (converted)
Method in brief: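 Binding to human plasma (primarily albumin) measured by HPLC with UV detection, in pH 7.4 buffer at room temperature. Each value is the average of three determinations.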

[6] = test system: Human immunodeficiency virus 1; assay: Antiviral activity against HIV1 3b in human MT4 cells assessed as decrease in HIV1 p24 core antigen in presence of 50% normal human serum
[7] = target: Human immunodeficiency virus type 1 integrase (Human immunodeficiency virus 1, UniProt Q7ZJM1); assay: Inhibition of recombinant HIV1 integrase strand transfer activity using immobilized DNA substrate
Method in brief: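 Recombinant HIV integrase (100 nM) preassembled on immobilized oligonucleotides, with 0.5 nM DNA, in a strand transfer read-out. Values are means of at least two experiments. The lower limit of accuracy is about 5 nM, with SD approximately twofold.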

[8] = Partition coefficient, log P at pH 7.4; format: physicochemical; conditions: octanol/water
Method in brief: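 A methanol solution of compound is partitioned between octanol and pH 7.4 KH2PO4/NaOH aqueous buffer, and both layers are quantified by HPLC-UV. Log P = log[(octanol area × octanol dilution)/(buffer area × buffer dilution)].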

Human immunodeficiency virus type 1 integrase, sequence (Q7ZJM1 whole entry): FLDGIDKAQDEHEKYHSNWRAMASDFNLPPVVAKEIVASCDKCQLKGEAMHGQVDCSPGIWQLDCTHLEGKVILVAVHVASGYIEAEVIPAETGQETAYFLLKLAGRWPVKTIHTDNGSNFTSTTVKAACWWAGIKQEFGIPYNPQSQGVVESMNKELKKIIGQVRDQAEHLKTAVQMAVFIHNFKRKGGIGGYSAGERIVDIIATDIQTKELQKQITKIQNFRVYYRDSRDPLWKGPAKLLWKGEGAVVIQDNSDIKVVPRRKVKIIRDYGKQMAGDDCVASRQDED

clearance [1] [mL/min/kg] | half-life [2] [h] | bioavailability [3] [%] | fraction unbound [5] | IC50 [7] [nM] | logD [8] | Structure (SMILES) | IC95 [4] [nM] | Antiviral potency (p24 reduction) [6] [nM]
2.5 | 1.3 | 65 |  |  |  | CN1CC(c2nc(C(=O)NCc3ccc(F)cc3)c([O-])c3ncccc23)CC1=O.[Na+] (stereo not given) |  | 
23.4 | 3.4 | 5 |  |  |  | CN(C)C(=O)CN1CC(c2nc(C(=O)NCc3ccc(F)cc3)c([O-])c3ncccc23)CC1=O.[Na+] (stereo not given) |  | 
 |  |  | 0.008 |  |  | O=C(NCc1ccc(F)cc1)c1ncc2cccnc2c1O | 1250 | 5000
 |  |  | 0.012 | 20 | 2.3 | CN1CC(c2nc(C(=O)NCc3ccc(F)cc3)c(O)c3ncccc23)CC1=O (stereo not given) | 31 | 125
 |  |  | 0.011 | 14 | 2.7 | CCN1CC(c2nc(C(=O)NCc3ccc(F)cc3)c(O)c3ncccc23)CC1=O (stereo not given) | 16 | 125
 |  |  | 0.022 | 40 | 2.7 | CC(C)N1CC(c2nc(C(=O)NCc3ccc(F)cc3)c(O)c3ncccc23)CC1=O (stereo not given) | 31 | 125
 |  |  | 0.052 | 33 | 1.8 | CN(C)C(=O)CN1CC(c2nc(C(=O)NCc3ccc(F)cc3)c(O)c3ncccc23)CC1=O (stereo not given) | 31 | 63
17.2 | 0.67 | 4 | 0.03 | 123 | 1.6 | CN1CC(c2nc(C(=O)NCc3ccc(F)cc3S(C)(=O)=O)c(O)c3ncccc23)CC1=O (stereo not given) | 31 | 63
 |  |  | 0.04 | 26 | 1.9 | CCN1CC(c2nc(C(=O)NCc3ccc(F)cc3S(C)(=O)=O)c(O)c3ncccc23)CC1=O (stereo not given) | 38 | 81
 |  |  |  | 24 |  | O=C1CC(c2nc(C(=O)NCc3ccc(F)cc3)c(O)c3ncccc23)CN1 (stereo not given) | 42 | 83
